Experimental findings from ChEMBL document CHEMBL4311948, “Exploring the Natural Piericidins as Anti-Renal Cell Carcinoma Agents Targeting Peroxiredoxin 1” (J Med Chem, 2019) are described below.

Activity calls are given as the source filed them. The rule behind the calls is not given here.

Test [1] concerns ACHN. Nature of the test: Cytotoxicity against human ACHN cells assessed as reduction in cell viability measured after 72 hrs by CCK8 assay. The test is classed as functional, cell-based. In short, it runs like this: (§1)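 Cells were grown in 10% FBS medium: MEM for ACHN, RPMI1640 for OS-RC-2 and 786-O, DMEM for HK-2. They were seeded at 400–800 cells/well in 384-well plates and treated with a range of compound concentrations or solvent control, with sorafenib as positive control. After 72 h, CCK-8 absorbance was read at 450 nm in triplicate, and IC50 was taken from dose-response curves.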
(In general: Formazan colour is commonly taken as a measure of viable cells.)

Test [2] has as its system OS-RC-2. As to the kind of experiment: Cytotoxicity against human OS-RC2 cells assessed as reduction in cell viability measured after 72 hrs by CCK8 assay. To be noted: OS-RC-2, 72 h. The test is classed as functional, cell-based. In short, it runs like this: as §1
Test [3] has as its system ACHN. As to the kind of experiment: Cytotoxicity against human ACHN cells harboring shPRDX1 gene assessed as reduction in cell viability measured after 72 hrs by CCK8 assay. The class given is functional, cell-based. The settings on record: Homo sapiens, ACHN, 72 h; read-out: IC50. In short, it runs like this: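 Transfectants were selected with puromycin (1 μg/mL), and knockdown was confirmed by immunoblot. Viability was read by CCK-8 after 72 h of compound exposure in 384-well plates at 400–800 cells/well in MEM with 10% FBS, and IC50 was taken from dose-response curves.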

The subject of test [4] is ACHN. As to the kind of experiment: Down regulation of EGFR mRNA expression in human ACHN cells at 25 to 50 nM measured after 24 hrs by qRT-PCR analysis. The test is classed as functional, cell-based. (In general: Quantitative PCR measures a nucleic acid by following its amplification.)
For test [5], the system named is ACHN. As to the kind of experiment: Down regulation of SOD2 mRNA expression in human ACHN cells at 25 to 50 nM measured after 24 hrs by qRT-PCR analysis. The test is classed as functional, cell-based.
For test [6], the system named is ACHN. As to the kind of experiment: Down regulation of ETS1 mRNA expression in human ACHN cells at 25 to 50 nM measured after 24 hrs by qRT-PCR analysis. The test is classed as functional, cell-based.
For test [7], the system named is ACHN. Nature of the test: Down regulation of HK2 mRNA expression in human ACHN cells at 25 to 50 nM measured after 24 hrs by qRT-PCR analysis. The test is classed as functional, cell-based.
Test [8] concerns ACHN. As to the kind of experiment: Down regulation of SLC2A1 mRNA expression in human ACHN cells at 25 to 50 nM measured after 24 hrs by qRT-PCR analysis. The class given is functional, cell-based.
Test [9] relates to ACHN. Nature of the test: Down regulation of LDHA mRNA expression in human ACHN cells at 25 to 50 nM measured after 24 hrs by qRT-PCR analysis. The test is classed as functional, cell-based.
Test [10] concerns ACHN. As to the kind of experiment: Down regulation of HIF1A mRNA expression in human ACHN cells at 25 to 50 nM measured after 24 hrs by qRT-PCR analysis. The class given is functional, cell-based.
Test [11] concerns the target T1, Peroxiredoxin-1 (Homo sapiens) (UniProt Q06830).
T1 sequence (whole entry): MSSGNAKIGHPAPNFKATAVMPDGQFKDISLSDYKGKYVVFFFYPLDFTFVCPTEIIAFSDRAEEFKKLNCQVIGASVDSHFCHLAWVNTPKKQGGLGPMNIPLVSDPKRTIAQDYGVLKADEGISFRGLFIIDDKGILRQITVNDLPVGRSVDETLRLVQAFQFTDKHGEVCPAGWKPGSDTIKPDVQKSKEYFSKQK
As to the kind of experiment: Activation of PRDX1 in human ACHN cells assessed as reduction in reactive oxygen species level at 25 to 50 nM measured after 24 hrs by Cell-rox reagent-based flow cytometry. In short, it runs like this:
(§2)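 ACHN cells grown 24 h in MEM + 10% FBS, reseeded at 2 × 10^4 cells/well and exposed to 0, 25 or 50 nM for 24 h. Harvested cells loaded with CellROX oxidative stress reagent 5 μM, 30 min at 37 °C in the dark, then read by flow cytometry. shPRDX1 line: stable knockdown selected with puromycin (1 μg/mL) before dosing. Mean ± SD.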

In test [12] the test system is ACHN. Nature of the test: Antioxidant activity in human ACHN cells harboring shPRDX1 gene assessed as reduction in reactive oxygen species level at 25 to 50 nM measured after 24 hrs by Cell-rox reagent-based flow cytometry. The test is classed as functional. The method, boiled down:
as §2
On the technique in general: Flow cytometry measures light scatter and fluorescence of single cells or particles in a stream.

Test [13] has as its system ACHN. Nature of the test: Antiproliferative activity against human ACHN cells assessed as inhibition of cell proliferation at 50 nM measured after 24 to 72 hrs by holographic microscopy. The test is classed as functional, cell-based. The method, boiled down:
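2×10^5 ACHN cells plated per well and allowed to adhere 24 h. 50 nM then added. Label-free digital holographic microscopy (Holomonitor M4) automatically tracked cell movement, morphology and thickness over time.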

Test [14] deals with ACHN. As to the kind of experiment: Induction of apoptosis in human ACHN cells assessed as viable cells at 50 nM measured after 24 hrs by Annexin V-FITC/propidium iodide staining based flow cytometry (reference value: 100%). The class given is functional. The settings on record: read-out: Activity.
The test system of test [15] is ACHN. As to the kind of experiment: Induction of apoptosis in human ACHN cells assessed as late apoptotic cells at 50 nM measured after 24 hrs by Annexin V-FITC/propidium iodide staining based flow cytometry (reference value: 0%). The test is classed as functional.
Test [16] concerns ACHN. Nature of the test: Induction of apoptosis in human ACHN cells assessed as viable cells at 50 nM measured after 48 hrs by Annexin V-FITC/propidium iodide staining based flow cytometry (reference value: 99.9%). The class given is functional. To be noted: read-out: Activity.
The subject of test [17] is ACHN. As to the kind of experiment: Induction of apoptosis in human ACHN cells assessed as early apoptotic cells at 50 nM measured after 48 hrs by Annexin V-FITC/propidium iodide staining based flow cytometry (reference value: 0%). The class given is functional.
Test [18] deals with ACHN. As to the kind of experiment: Induction of apoptosis in human ACHN cells assessed as necrotic cells at 50 nM measured after 48 hrs by Annexin V-FITC/propidium iodide staining based flow cytometry (reference value: 0%). The class given is functional.
In test [19] the test system is ACHN. As to the kind of experiment: Up regulation of nuclear PRDX1 expression in human ACHN cells at 25 to 50 nM measured after 24 hrs by immunoblot analysis. The class given is functional, cell-based. In short, it runs like this: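 ACHN cells treated 24 h with 25 or 50 nM, then nuclear and cytosolic extracts prepared. Lysis in RIPA buffer, BCA quantitation, 30–50 μg protein resolved on 10% or 12% gels. Blotted with anti-PRDX1 (1:1000) and β-actin (1:3000), band ratio PRDX1/β-actin reported as fold change. Mean ± SD.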

Test [20] concerns the target T1, Peroxiredoxin-1 (Homo sapiens). As to the kind of experiment: Induction of PRDX1 nuclear translocation in human ACHN cells at 25 to 50 nM measured after 24 hrs by DAPI staining-based microscopic analysis. The test is classed as cell-based. The method, boiled down: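 ACHN cells exposed 24 h to 25 or 50 nM, fixed in 4% paraformaldehyde 10 min and permeabilised with 0.5% Triton X-100. Blocked with 10% FBS, 4 °C, 12 h. Stained with anti-PRDX1 overnight, FITC secondary 2 h RT, DAPI nuclear counterstain. Confocal imaging scored mean fluorescence intensity (n = 9).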

Test [21] concerns Mus musculus. Nature of the test: Up regulation of PRDX1 expression in human ACHN cells xenografted Balb/c nu/nu mouse at 0.8 mg/kg, ip administered once daily for 21 days measured post-last dose by immunoblot analysis. The class given is functional, organism-based. In short, it runs like this: (§3)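 Male athymic Balb/c nu/nu mice, four weeks old, acclimatised 1 week. 10^7 ACHN cells in 0.2 mL PBS injected into the right flank. At about 150 mm3, mice randomised into PBS control or 0.8 mg/kg groups, dosed ip daily for three weeks. Tumours measured by caliper (volume = 0.5 × L × W²) with body weight recorded. Endpoint tumour weight, sections stained by H&E and TUNEL. Tissue lysed for immunoblot.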

Test [22] concerns ACHN. Nature of the test: Antitumor activity against human ACHN cells xenografted in Balb/c nu/nu mouse assessed as tumor growth inhibition at 0.8 mg/kg, ip administered once daily for 21 days measured post-last dose by H and E staining-based assay. The class given is functional, organism-based. The method, boiled down:
as §3

With `C/C=C(\C)[C@H](O)[C@H](C)/C=C(C)/C=C/C/C(C)=C/Cc1nc(OC)c(OC)c(O)c1C` [PIERICIDIN A], the IC50 in test [1] was determined as 400 nM; in test [2] it was 5200 nM; in test [3] it was 1600 nM. Also, the result in test [4], in test [5], in test [6], in [7], in test [8] and in test [9] was Active. Besides, the outcome in test [10], in test [11], in test [12], in test [13], in test [19] and in [20] was Active. Also, the outcome in [21] was Active. Moreover, the viability at 0.05 µM in [14] worked out at 81.9%; in [16] it was 15.9%. Also, the Activity in test [15] came to 1.3%; in test [17], 1.1%; in [18] it was 75.6%. For the same compound, in test [22], the TGI result was “Active”.

The IC50 is the concentration that gives 50% inhibition.
